In assay [1] the test system is MDA-MB-231. The assay is described as follows: Antiproliferative activity against human MDA-MB-231 cells at 0.04 to 25 ug/ml after 96 hrs by CellTiter 96 AQueous one solution cell proliferation assay.
Assay [2] concerns MDA-MB-435. Description: Antiproliferative activity against human MDA-MB-435 cells at 0.04 to 25 ug/ml after 96 hrs by CellTiter 96 AQueous one solution cell proliferation assay.
The subject of assay [3] is MDA-MB-231. Description: Antiproliferative activity against human MDA-MB-231 cells after 96 hrs by CellTiter 96 AQueous one solution cell proliferation assay. In kind it is functional, cell-based. The settings on record: MDA-MB-231, 96 h. In short, it runs like this:
(§1)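 Cells kept in RPMI 1640 with 10% FBS, penicillin (100 units/mL) and streptomycin (100 μg/mL) at 37 °C, 5% CO₂. Log-phase cells were trypsinized and seeded at 5000 per well, then left overnight. DMSO solutions were serially diluted and added at 25, 5.0, 1.0, 0.2 and 0.04 μg/mL for 96 h at 37 °C. Viability was read by absorbance as percent viable cells versus solvent control.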

Assay [4] concerns MDA-MB-435. Description: Antiproliferative activity against human MDA-MB-435 cells after 96 hrs by CellTiter 96 AQueous one solution cell proliferation assay. It is filed as functional, cell-based. As to conditions: MDA-MB-435, 96 h. An outline of the steps: as §1
In assay [5] the test system is MDA-MB-231. The assay is described as follows: Antiproliferative activity against human MDA-MB-231 cells at 25 ug/ml after 96 hrs by CellTiter 96 AQueous one solution cell proliferation assay.
The test system of assay [6] is MDA-MB-435. Description: Antiproliferative activity against human MDA-MB-435 cells at 25 ug/ml after 96 hrs by CellTiter 96 AQueous one solution cell proliferation assay.
Assay [7] relates to MDA-MB-435. The assay is described as follows: Antiproliferative activity against human MDA-MB-435 cells assessed as viable cells at 1 ng/ml after 96 hrs by CellTiter 96 AQueous one solution cell proliferation assay relative to control. It is filed as functional. The settings on record: MDA-MB-435, 96 h, read-out: Activity.

Each structure is given as a SMILES string. Activity calls are given as the source filed them. The calls are words filed in the database; no cut-off is given here.

Activity, IC50 and viability data for seven compounds are collected here from ChEMBL document CHEMBL4138280, “Ribocyclophanes A-E, Glycosylated Cyclophanes with Antiproliferative Activity from Two Cultured Terrestrial Cyanobacteria” (J Nat Prod, 2018).

Take `CCCC[C@H]1CCCC[C@H](C)[C@@H](OC(C)=O)c2cc(O)c(c(O)c2)[C@@H](CCCC)CCCC[C@H](C)[C@@H](OC(C)=O)c2cc(O)c1c(O)c2`: the result in the assay with MDA-MB-231 [1] and in the assay on MDA-MB-435 [2] was Active.

`CCCC[C@H]1CCCC[C@H](C)[C@@H](OC(C)=O)c2cc(O)c(c(O)c2)[C@@H](CCCC)CCCC[C@H](C)[C@@H](O[C@@H]2OC[C@@H](O)[C@@H](O)[C@H]2O)c2cc(O)c1c(O)c2`: the results for the IC50 in the assay on MDA-MB-231 [3] and in the assay on MDA-MB-435 [4] were 0.8 µM and 0.6 µM, respectively.

Take `CCCCC(Cl)CCCC[C@H](C)[C@@H](O[C@@H]1OC[C@@H](O)[C@@H](O)[C@H]1O)c1cc(O)c([C@@H](CCCC)CCCC[C@H](C)[C@@H](OC(C)=O)c2cc(O)cc(O)c2)c(O)c1` (stereo partly drawn): the outcome in the assay with MDA-MB-231 [5] and in the assay with MDA-MB-435 [6] was inactive.

On to `CCCC[C@H]1CCCC[C@H](C)[C@@H](O[C@@H]2OC[C@@H](O)[C@@H](O)[C@H]2O)c2cc(O)c(c(O)c2)[C@@H](CCCC)CCCC[C@H](C)[C@@H](O[C@@H]2OC[C@@H](O)[C@@H](O)[C@H]2O)c2cc(O)c1c(O)c2`, for which the result in the assay with MDA-MB-231 [1] and with MDA-MB-435 [2] was Active.

Consider `CC[C@]1(O)C[C@@H]2CN(CCc3c([nH]c4ccccc34)[C@@](C(=O)OC)(c3cc4c(cc3OC)N(C)[C@H]3[C@@](O)(C(=O)OC)[C@H](OC(C)=O)[C@]5(CC)C=CCN6CC[C@]43[C@@H]65)C2)C1` [VINBLASTINE], for which the viability at 0.001 µg/mL in the assay on MDA-MB-435 [7] was determined as 49%.

Turning to `CCCC[C@H]1CCCC[C@H](C)Cc2cc(O)c(c(O)c2)[C@@H](CCCC)CCCC[C@H](C)[C@@H](O[C@@H]2OC[C@@H](O)[C@@H](O)[C@H]2O)c2cc(O)c1c(O)c2`, the values for the IC50 with MDA-MB-231 [3] and with MDA-MB-435 [4] were 1.2 µM and 1.3 µM, respectively.

As to `CCCC[C@H]1CCCC[C@H](C)[C@@H](O)c2cc(O)c(c(O)c2)[C@@H](CCCC)CCCC[C@H](C)[C@@H](O[C@@H]2OC[C@@H](O)[C@@H](O)[C@H]2O)c2cc(O)c1c(O)c2`, the outcome in the assay with MDA-MB-231 [1] and with MDA-MB-435 [2] was Active.
